Data reported in ChEMBL document CHEMBL3272275, “Synthesis and antiinflammatory activity of some 1,2,3- and 1,2,4-triazolepropionic acids” (J Med Chem, 1978).

Assays:
Rattus norvegicus [1] = test: […] in Freund's adjuvant-induced Lewis rat arthritis model assessed as reduction of uninjected paw volume at 0.2 mmol/kg, po qd administered on day 0 to day 21 of adjuvant challenge measured on day 21 by plethysmometry relative to control; type: organism-based; set-up: scale not given: the % may be the effect or the level left; settings: in vivo
In short: (§1)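 Male Lewis rats (125-150 g) given an intradermal injection of 0.05 mL of 0.65% Mycobacterium tuberculosis suspension in Freund's adjuvant into the right hind plantar surface on day 0. Negative controls received mineral oil only. Dosing once daily by gavage, groups of six, days 0-21. Injected and uninjected hind-foot volume change over days 0-21 measured plethysmographically. Value is percent reduction relative to controls.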

Rattus norvegicus [2] = test: Antiinflammatory activity in Freund's adjuvant-induced Lewis rat arthritis model assessed as reduction of paw volume at 0.2 mmol/kg, po qd administered on day 0 to day 21 of adjuvant challenge measured on day 7 by plethysmometry relative to control; type: functional; set-up: scale not given: the % may be the effect or the level left
Rattus norvegicus [3] = test: Antiinflammatory activity in Freund's adjuvant-induced Lewis rat arthritis model assessed as reduction of paw volume at 0.2 mmol/kg, po qd administered on day 0 to day 21 of adjuvant challenge measured on day 21 by plethysmometry relative to control; type: functional; set-up: scale not given: the % may be the effect or the level left; in short: as §1
Rattus norvegicus [4] = test: Antiinflammatory activity against carrageenan/Evans blue dye-induced pleural effusion rat model assessed as reduction in pleural fluid volume at 0.4 mmol/kg, po administered 1 hr prior challenge measured 6 hrs post challenge relative to control; type: functional; set-up: scale not given: the % may be the effect or the level left
In short: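 Oral dosing at 0.4 mmol/kg to groups of six rats, 1 h before intrapleural carrageenan plus Evans blue dye. Rats killed 6 h after the irritants and pleural fluid volume measured. Value is percent reduction in fluid volume relative to untreated controls.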

Rattus norvegicus [5] = test: Antiinflammatory activity against carrageenan/Evans blue dye-induced pleural effusion rat model assessed as reduction in pleural fluid volume at 0.4 mmol/kg, po administered 1 hr prior challenge measured 6 hrs post challenge relative to phenylbutazone; type: functional
Rattus norvegicus [6] = test: […] in Freund's adjuvant-induced Lewis rat arthritis model assessed as reduction of uninjected paw volume at 72 mg/kg, po qd administered on day 0 to day 21 of adjuvant challenge measured on day 21 by plethysmometry relative to control; type: organism-based; set-up: dose 72 mg/kg, route oral; scale not given: the % may be the effect or the level left; settings: in vivo; in short: as §1
Rattus norvegicus [7] = test: Antiinflammatory activity in Freund's adjuvant-induced Lewis rat arthritis model assessed as reduction of paw volume at 72 mg/kg, po qd administered on day 0 to day 21 of adjuvant challenge measured on day 21 by plethysmometry relative to control; type: functional; set-up: scale not given: the % may be the effect or the level left; in short: as §1
Rattus norvegicus [8] = test: Antiinflammatory activity in Freund's adjuvant-induced Lewis rat arthritis model assessed as reduction of paw volume at 72 mg/kg, po qd administered on day 0 to day 21 of adjuvant challenge measured on day 7 by plethysmometry relative to control; type: functional; set-up: scale not given: the % may be the effect or the level left
Rattus norvegicus [9] = test: Antiinflammatory activity against carrageenan/Evans blue dye-induced pleural effusion rat model assessed as reduction in pleural fluid volume at 0.83 mmol/kg, po administered 1 hr prior challenge measured 6 hrs post challenge relative to control; type: functional; set-up: scale not given: the % may be the effect or the level left

| SMILES | Activity (Rattus norvegicus [1]) [%] | Activity (Rattus norvegicus [2]) [%] | Activity (Rattus norvegicus [3]) [%] | Activity (Rattus norvegicus [4]) [%] | fold change (FC) (Rattus norvegicus [5]) | Activity (Rattus norvegicus [6]) [%] | Activity (Rattus norvegicus [7]) [%] | Activity (Rattus norvegicus [8]) [%] | Activity (Rattus norvegicus [9]) [%] |
| --- | --- | --- | --- | --- | --- | --- | --- | --- | --- |
| O=C(O)CCn1cc(-c2cccc(F)c2)nn1 | 1.6 | -9.9 | -10 | 1.7 | – | – | – | – | – |
| CC(=O)Nc1cccc(-c2cn(CCC(=O)O)nn2)c1 | -19 | 1.7 | 20 | 9.9 | – | – | – | – | – |
| Cc1cccc(-c2cn(CCC(=O)O)nn2)c1 | 22 | 10 | -7.8 | 0 | – | – | – | – | – |
| O=C(O)CCc1nc(-c2ccccc2)n[nH]1 | 30 | 9.1 | 4.2 | -1.7 | – | – | – | – | – |
| O=C(O)CCn1nncc1-c1ccccc1 | – | – | – | 5 | – | – | – | – | – |
| O=C(O)/C=C/c1cnn(-c2cccc(Cl)c2)n1 | – | – | – | 18 | – | – | – | – | – |
| O=C(O)CCc1cn(-c2ccccc2)nn1 | -3.2 | 2.3 | -1.6 | 1.6 | – | – | – | – | – |
| O=C(O)CCc1nc(-c2cccc(Cl)c2)n[nH]1 | 3 | 3 | 3 | 2.9 | – | – | – | – | – |
| Cc1nn(CCC(=O)O)nc1-c1ccccc1 | – | – | – | 17 | – | – | – | – | – |
| O=C(O)/C=C/c1cnn(-c2ccccc2)n1 | 42 | 14 | 20 | 13 | – | – | – | – | – |
| O=C(O)CCn1cc(-c2ccccc2)nn1 | -12 | 8.9 | 2.2 | 0 | – | – | – | – | – |
| O=C(O)CCn1cnc(-c2cccc(Br)c2)n1 | 16 | 6.2 | 0.1 | 8.9 | – | – | – | – | – |
| CN(C)c1nn(CCC(=O)[O-])nc1-c1ccccc1.[Na+] | – | – | – | 0 | – | – | – | – | – |
| O=C(O)CCn1ncc(-c2cccc(Cl)c2)n1 | 26 | 28 | 42 | 19 | – | – | – | – | – |
| Cc1cccc(-c2n[nH]c(CCC(=O)O)n2)c1 | – | – | – | -3 | – | – | – | – | – |
| O=C(O)/C=C/c1cnn(-c2cccc(Br)c2)n1 | 16 | 12 | 14 | 20 | – | – | – | – | – |
| O=C(O)CCn1cc(-c2cccnc2)nn1 | -30 | 9.3 | 18 | 5.1 | – | – | – | – | – |
| CCOc1cccc(-c2cn(CCC(=O)O)nn2)c1 | -28 | 0.4 | -9 | 0.6 | – | – | – | – | – |
| O=C(O)CCc1nc(-c2cccc(Br)c2)n[nH]1 | 30 | -13 | -1.2 | -9 | – | – | – | – | – |
| Cl.O=C(O)CCn1ncc(-c2cccnc2)n1 | – | – | – | -1.3 | – | – | – | – | – |
| O=C(O)CCn1nnc(-c2ccccc2)n1 | – | – | – | – | 0.9 | – | – | – | – |
| O=C(O)CCn1cnc(-c2ccccc2)n1 | 10 | 4.4 | 8.6 | -3.7 | – | – | – | – | – |
| O=C(O)CCn1ncc(-c2ccccc2)n1 | 63 | 36 | 57 | 42 | – | – | – | – | – |
| CC(=O)c1nn(CCC(=O)O)nc1-c1ccccc1 | -30 | 13 | -8 | 2.6 | – | – | – | – | – |

| SMILES | Activity (Rattus norvegicus [1]) [%] | Activity (Rattus norvegicus [2]) [%] | Activity (Rattus norvegicus [3]) [%] | Activity (Rattus norvegicus [4]) [%] | fold change (FC) (Rattus norvegicus [5]) | Activity (Rattus norvegicus [6]) [%] | Activity (Rattus norvegicus [7]) [%] | Activity (Rattus norvegicus [8]) [%] | Activity (Rattus norvegicus [9]) [%] |
| --- | --- | --- | --- | --- | --- | --- | --- | --- | --- |
| Nc1cccc(-c2cn(CCC(=O)O)nn2)c1 | -6.7 | 2.8 | 14 | 1.4 | – | – | – | – | – |
| Cc1cccc(-c2ncn(CC(=O)O)n2)c1 | -13 | 0.2 | -6 | 3 | – | – | – | – | – |
| O=C(O)CCc1cn(-c2cccc(F)c2)nn1 | -2 | 22 | -2.4 | -4.1 | – | – | – | – | – |
| O=C(O)CCc1ncn(-c2cccc(Cl)c2)n1 | – | – | – | 7.5 | – | – | – | – | – |
| O=C(O)CCn1ncc(-c2cc(Cl)cc(Cl)c2)n1 | 38 | 35 | 33 | 0 | – | – | – | – | – |
| O=C(O)CCn1cc(-c2cccc(Br)c2)nn1 | 23 | 0 | 7.2 | 11 | – | – | – | – | – |
| O=C(O)CCc1cnn(-c2cccc(Cl)c2)n1 | 11 | 13 | 32 | 33 | – | – | – | – | – |
| O=C(O)CCc1cnn(-c2ccccc2)n1 | 36 | 9.1 | 24 | 28 | – | – | – | – | – |
| O=C(O)CCn1cnc(-c2cccc(Cl)c2)n1 | 14 | 3 | 11 | 1.1 | – | – | – | – | – |
| O=C(O)CCCn1ncc(-c2ccccc2)n1 | 1.4 | -1.8 | 14 | 13 | – | – | – | – | – |
| O=C(O)CCc1ncn(-c2ccccc2)n1 | -15 | 1.3 | -0.6 | 12 | – | – | – | – | – |
| Cc1cccc(-c2cnn(CCC(=O)O)n2)c1 | 9.6 | 13 | 4.5 | -1.3 | – | – | – | – | – |
| O=C(O)CCn1nc(-c2ccccc2)c(-c2ccccc2)n1 | 34 | 21 | 23 | 26 | – | – | – | – | – |
| CC(=O)Oc1ccccc1C(=O)O [ASPIRIN] | – | – | – | – | – | -11 | 5 | 37 | 29 |
| O=C(O)Cn1ncc(-c2ccccc2)n1 | 45 | -17 | -9 | -5 | – | – | – | – | – |
| O=C(O)CCn1ncc(-c2cccc(Br)c2)n1 | 25 | 19 | 30 | 29 | – | – | – | – | – |
| Cc1cccc(-c2ncn(CCC(=O)O)n2)c1 | 50 | -5.1 | 7.1 | -3.2 | – | – | – | – | – |
| CCCCC1C(=O)N(c2ccccc2)N(c2ccccc2)C1=O [PHENYLBUTAZONE] | 36 | 33 | 39 | 28 | – | – | – | – | – |
| CC(=O)Nc1cccc(-c2cnn(CCC(=O)O)n2)c1 | -24 | 8.1 | -0.1 | -3.2 | – | – | – | – | – |
| O=C(O)CCc1cnn(-c2cccc(Br)c2)n1 | 39 | 14 | 35 | 14 | – | – | – | – | – |
| O=C(O)CCn1cc(-c2cccc(Cl)c2)nn1 | -8.2 | -1.1 | 3.5 | -1.4 | – | – | – | – | – |
| O=C(O)CCc1ncn(-c2cc(Cl)cc(Cl)c2)n1 | 71 | 23 | 30 | 5.2 | – | – | – | – | – |
| O=C(O)CCc1nnn(-c2cccc(Br)c2)n1 | 22 | 17 | 34 | 21 | – | – | – | – | – |
| O=C(O)CCc1cn(-c2cccc(Cl)c2)nn1 | 21 | 10 | -4.9 | 10 | – | – | – | – | – |
